# Key:
# [1] = molecular target: Mitogen-activated protein kinase 10 (Homo sapiens, UniProt P53779); experiment: Inhibition of recombinant JNK3 using ser73 of c-jun as substrate preincubated for 15 mins measured after 60 mins by TR-FRET assay
# Outline: (§1)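 Recombinant JNK enzyme assay run at 10 µM ATP. IC50 values are means of at least three experiments.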
# [2] = molecular target: Mitogen-activated protein kinase 8 (Homo sapiens, UniProt P45983); experiment: Inhibition of recombinant JNK1 using ser73 of c-jun as substrate preincubated for 15 mins measured after 60 mins by TR-FRET assay; outline: as §1
# [3] = Oxidative metabolic stability in human liver microsomes assessed as compound remaining at 1 uM after 30 mins; format: ADME, Microsome; conditions: read-out: Stability
# Outline: (§2)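 Test compound was incubated with mouse, rat or human liver microsomes for 30 min. The read-out is percent of parent compound remaining.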
# [4] = Oxidative metabolic stability in rat liver microsomes assessed as compound remaining at 1 uM after 30 mins; format: ADME, Microsome; conditions: read-out: Stability; outline: as §2
# [5] = Oxidative metabolic stability in mouse liver microsomes assessed as compound remaining at 1 uM after 30 mins; format: ADME, Microsome; conditions: read-out: Stability; outline: as §2
# [6] = molecular target: Mitogen-activated protein kinase 9 (Homo sapiens, UniProt P45984); experiment: Inhibition of recombinant JNK2 using ser73 of c-jun as substrate preincubated for 15 mins measured after 60 mins by TR-FRET assay; outline: as §1
# Mitogen-activated protein kinase 9, sequence (P45984 whole entry): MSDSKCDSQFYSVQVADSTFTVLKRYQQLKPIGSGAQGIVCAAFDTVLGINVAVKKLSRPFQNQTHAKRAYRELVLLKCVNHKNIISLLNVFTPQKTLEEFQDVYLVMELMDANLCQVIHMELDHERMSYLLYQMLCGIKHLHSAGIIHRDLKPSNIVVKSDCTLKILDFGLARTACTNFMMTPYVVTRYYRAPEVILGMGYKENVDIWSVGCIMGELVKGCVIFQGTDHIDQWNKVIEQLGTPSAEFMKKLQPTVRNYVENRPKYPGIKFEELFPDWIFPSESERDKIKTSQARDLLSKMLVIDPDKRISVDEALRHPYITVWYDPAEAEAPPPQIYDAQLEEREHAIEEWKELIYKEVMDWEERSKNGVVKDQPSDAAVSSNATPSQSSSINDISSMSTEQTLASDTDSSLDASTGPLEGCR
# Mitogen-activated protein kinase 10, sequence (P53779 whole entry): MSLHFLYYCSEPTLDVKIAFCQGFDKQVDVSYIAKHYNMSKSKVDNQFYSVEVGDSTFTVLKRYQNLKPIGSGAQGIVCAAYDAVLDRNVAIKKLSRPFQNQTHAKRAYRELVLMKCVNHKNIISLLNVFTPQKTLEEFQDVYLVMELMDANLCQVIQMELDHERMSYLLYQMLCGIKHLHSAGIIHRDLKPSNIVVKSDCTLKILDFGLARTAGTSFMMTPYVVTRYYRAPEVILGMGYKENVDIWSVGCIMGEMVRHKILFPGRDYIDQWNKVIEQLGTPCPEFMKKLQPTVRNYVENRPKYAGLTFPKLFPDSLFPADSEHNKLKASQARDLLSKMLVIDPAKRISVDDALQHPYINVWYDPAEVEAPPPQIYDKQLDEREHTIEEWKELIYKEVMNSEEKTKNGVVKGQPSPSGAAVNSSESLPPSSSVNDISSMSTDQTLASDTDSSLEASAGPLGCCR
# Mitogen-activated protein kinase 8, sequence (P45983 whole entry): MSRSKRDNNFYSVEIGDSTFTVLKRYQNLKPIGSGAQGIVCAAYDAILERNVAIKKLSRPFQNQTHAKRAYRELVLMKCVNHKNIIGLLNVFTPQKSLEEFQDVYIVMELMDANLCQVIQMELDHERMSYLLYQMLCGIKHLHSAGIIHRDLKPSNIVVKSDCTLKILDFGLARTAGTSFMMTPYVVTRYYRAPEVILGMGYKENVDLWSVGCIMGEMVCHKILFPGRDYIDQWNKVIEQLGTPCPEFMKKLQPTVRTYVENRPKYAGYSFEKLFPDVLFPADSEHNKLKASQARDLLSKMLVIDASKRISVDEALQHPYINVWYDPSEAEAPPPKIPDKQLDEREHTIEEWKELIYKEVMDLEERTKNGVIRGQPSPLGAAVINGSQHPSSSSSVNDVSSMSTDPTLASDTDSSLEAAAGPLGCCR
SMILES,IC50 [1] [nM],IC50 [2] [nM],"remaining at 0.5 h, 1 µM [3] [%]","remaining at 0.5 h, 1 µM [4] [%]","remaining at 0.5 h, 1 µM [5] [%]",IC50 [6] [nM]
O=C(Cc1ccc(F)c2cnccc12)Nc1scc(Br)c1-c1ncn[nH]1,24,16,44,5,34,68
O=C(CN1C(=O)CCc2ncccc21)Nc1scc(Br)c1-c1ncco1,6,7,11,0,0,66
N#Cc1ccc2ccc(=O)n(CC(=O)Nc3scc(Br)c3-c3ncn[nH]3)c2c1,2,1,59,62,44,10
O=C(Cn1c(=O)ccc2c(C(F)(F)F)cccc21)Nc1scc(Br)c1-c1ncn[nH]1,71,31,49,1,27,193
O=C(Cc1cc(C(F)(F)F)cc2ncccc12)Nc1scc(Br)c1-c1nnc[nH]1,280,178,31,16,3,337
N#Cc1csc(NC(=O)CN2C(=O)CCc3ncccc32)c1-c1nccs1,11,10,16,1,7,62
O=C(CN1C(=O)CCc2ccccc21)Nc1scc(Br)c1-c1ncn[nH]1,–,–,24,0,0,–
N#Cc1csc(NC(=O)Cn2c(=O)ccc3cc(C(F)(F)F)ccc32)c1-c1ncco1,8,4,24,2,4,29
O=C(Cn1c(=O)ccc2cnc(C(F)(F)F)cc21)Nc1scc(Br)c1-c1ncn[nH]1,6,4,77,43,43,21
N#Cc1csc(NC(=O)Cn2c(=O)ccc3cc(C(F)(F)F)ccc32)c1-c1cscn1,8,2,32,8,17,17
O=C(Cn1c(=O)ccc2ccc(OC(F)(F)F)cc21)Nc1scc(Br)c1-c1ncn[nH]1,19,11,29,26,10,68
O=C(Cc1cc(F)cc2ncccc12)Nc1scc(Br)c1-c1ncn[nH]1,41,14,42,18,5,140
O=C(Cn1c(=O)ccc2cc(OC(F)(F)F)ccc21)Nc1scc(Br)c1-c1ncn[nH]1,6,2,64,39,16,12
O=C(Cc1cccc2ncc(F)cc12)Nc1scc(Br)c1-c1nc[nH]n1,30,17,39,17,2,92
N#Cc1csc(NC(=O)Cn2c(=O)ccc3cc(C(F)(F)F)ccc32)c1-c1nccs1,9,7,75,76,52,53
O=C(Cn1c(=O)ccn2nccc12)Nc1scc(Br)c1-c1ncn[nH]1,8,8,72,71,50,74
